From ChEMBL document CHEMBL3108678, “Isolation and synthesis of pulmonarins A and B, acetylcholinesterase inhibitors from the colonial ascidian Synoicum pulmonaria” (J Nat Prod, 2014)
The source made the active and inactive calls. No cut-off for these calls is given here.

Assays:
[1] = test system: Staphylococcus epidermidis; assay: Antimicrobial activity against Staphylococcus epidermidis ATCC 35984 assessed as inhibition of biofilm formation; type: functional, organism-based
MRC5 = assay: Cytotoxicity against human MRC5 cells; type: cell-based
MCF7 = assay: Cytotoxicity against human MCF7 cells; type: cell-based
HT-29 = assay: Cytotoxicity against human HT-29 cells; type: cell-based
A2058 = assay: Cytotoxicity against human A2058 cells; type: cell-based
Pseudomonas aeruginosa = assay: Antimicrobial activity against Pseudomonas aeruginosa ATCC 27853 at 8 to 500 ug/ml after 24 hrs; type: functional, organism-based
Summary of the method: (§1)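 Broth microdilution in Mueller Hinton broth at 37 °C. Samples dissolved in H2O are mixed 1:1 with log-phase bacterial suspension, about 5 × 10⁵ cells per well, and tested at 8 to 500 μg/mL. Growth is followed by optical density. MIC is the lowest concentration giving no OD change after 24 h at 37 °C. Cecropin B (25 μM) serves as positive control.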

Escherichia coli = assay: Antimicrobial activity against Escherichia coli ATCC 25922 at 8 to 500 ug/ml after 24 hrs; type: functional, organism-based; summary of the method: as §1
Staphylococcus aureus = assay: Antimicrobial activity against Staphylococcus aureus ATCC 9144 at 8 to 500 ug/ml after 24 hrs; type: functional, organism-based; summary of the method: as §1
[2] = test system: Corynebacterium glutamicum; assay: Antimicrobial activity against Corynebacterium glutamicum ATCC 13032 after 24 hrs; type: functional; conditions: ATCC 13032, 24 h
Summary of the method: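 Broth microdilution in Mueller Hinton broth at 37 °C. Compounds were dissolved in water and tested from 8 to 500 μg/mL against log-phase bacteria at a start of about 5 × 10⁵ cells per well. Growth was followed by optical density, with cecropin B (25 μM) as positive control. MIC was taken as the lowest concentration giving no change in optical density after 24 h at 37 °C.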

Acetylcholinesterase [3] = biological target: T1, Acetylcholinesterase (Electrophorus electricus, UniProt O42275); assay: Noncompetitive inhibition of electric eel AChE using acetylthiocholine chloride as substrate after 5 mins by Dixon plot analysis
T1 sequence (O42275 whole entry): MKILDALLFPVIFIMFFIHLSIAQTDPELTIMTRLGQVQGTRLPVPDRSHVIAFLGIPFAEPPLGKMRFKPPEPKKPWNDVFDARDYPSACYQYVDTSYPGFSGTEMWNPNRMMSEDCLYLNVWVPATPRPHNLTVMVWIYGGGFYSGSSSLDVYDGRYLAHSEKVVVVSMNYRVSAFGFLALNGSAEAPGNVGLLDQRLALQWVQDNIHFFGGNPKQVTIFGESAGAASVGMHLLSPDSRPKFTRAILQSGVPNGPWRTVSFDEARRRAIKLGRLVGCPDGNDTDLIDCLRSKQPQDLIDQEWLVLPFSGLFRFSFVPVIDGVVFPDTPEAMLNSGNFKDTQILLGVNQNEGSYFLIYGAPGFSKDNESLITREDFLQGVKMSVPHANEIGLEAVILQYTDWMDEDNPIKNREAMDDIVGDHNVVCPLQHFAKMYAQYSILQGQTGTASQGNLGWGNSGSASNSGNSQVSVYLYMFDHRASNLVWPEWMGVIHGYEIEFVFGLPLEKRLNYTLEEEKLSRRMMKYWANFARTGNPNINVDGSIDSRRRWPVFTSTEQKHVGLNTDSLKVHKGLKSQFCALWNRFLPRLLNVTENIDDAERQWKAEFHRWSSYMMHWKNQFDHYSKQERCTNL

Acetylcholinesterase [4] = biological target: T1, Acetylcholinesterase; assay: Inhibition of electric eel AChE using acetylthiocholine chloride as substrate after 5 mins by Ellman's method

Compound	inhibition [1]	Activity (MRC5)	Activity (MCF7)	Activity (HT-29)	Activity (A2058)	Activity (Pseudomonas aeruginosa)	Activity (Escherichia coli)	Activity (Staphylococcus aureus)	MIC [2] [µg/mL]	Ki (Acetylcholinesterase [3]) [µM]	IC50 (Acetylcholinesterase [4]) [µM]
COc1c(Br)cc(C(=O)OCC[N+](C)(C)C)cc1Br.[Cl-]	inactive	Non-toxic	Non-toxic	Non-toxic	Non-toxic	inactive	inactive	inactive	500	90	105
COc1c(Br)cc(CC(=O)NCCCCC[N+](C)(C)C)cc1Br.[I-]	inactive	Non-toxic	Non-toxic	Non-toxic	Non-toxic	inactive	inactive	inactive	250	20	36
